Source: ChEMBL document CHEMBL3102746, “Anticomplement monoterpenoid glucosides from the root bark of Paeonia suffruticosa” (J Nat Prod, 2014)
Activity calls are given as the source filed them. No cut-off for these calls is given here.

Columns and labels:
Type in all cases: functional, cell-based
[1] = Anticomplement activity in New Zealand White rabbit erythrocytes assessed as concentration required for 50% hemolytic inhibition by alternative pathway after 30 mins; conditions: Oryctolagus cuniculus, Erythrocyte
Procedure, shortened: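 Samples diluted in GVB-Mg-EGTA and preincubated with 1:10 normal human serum at 37 °C for 10 min. Rabbit erythrocytes (3.0 × 10^8 cells/mL) then added for 30 min at 37 °C. Lysis read as supernatant OD at 405 nm. AP50 expressed as 50% inhibitory concentration. Heparin served as positive control.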

[2] = Anticomplement activity in sheep erythrocytes assessed as concentration required for 50% hemolytic inhibition by classical pathway after 30 mins by spectrophotometry; conditions: Ovis aries; Erythrocyte
Procedure, shortened: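 Sheep erythrocytes sensitized with rabbit anti-sheep erythrocyte antibodies in GVB2+. Test sample dilutions in GVB2+ preincubated with guinea pig serum (1:80) at 37 °C for 10 min, then EA added for 30 min at 37 °C. Supernatant OD read at 405 nm. Blank, 100% lysis and sample controls included. CH50 taken from mean of triplicates at each concentration. Heparin served as positive control.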

[3] = Anticomplement activity in sheep erythrocytes in C1q-depleted serum assessed as inhibition of hemolysis by classical pathway at 0.54 mM after 30 mins compound treated in normal human serum; conditions: Ovis aries, Erythrocyte
[4] = Anticomplement activity in sheep erythrocytes in C9-depleted serum assessed as inhibition of hemolysis by classical pathway at 0.54 mM after 30 mins compound treated in normal human serum; conditions: Ovis aries, Erythrocyte
[5] = Anticomplement activity in sheep erythrocytes in C5-depleted serum assessed as inhibition of hemolysis by classical pathway at 0.54 mM after 30 mins compound treated in normal human serum; conditions: Ovis aries, Erythrocyte
[6] = Anticomplement activity in sheep erythrocytes in C3-depleted serum assessed as inhibition of hemolysis by classical pathway at 0.54 mM after 30 mins compound treated in normal human serum; conditions: Ovis aries, Erythrocyte
[7] = Anticomplement activity in sheep erythrocytes in C3-depleted serum assessed as inhibition of hemolysis by classical pathway at 0.45 mM after 30 mins compound treated in normal human serum; conditions: Ovis aries, Erythrocyte
[8] = Anticomplement activity in sheep erythrocytes in C9-depleted serum assessed as inhibition of hemolysis by classical pathway at 0.45 mM after 30 mins compound treated in normal human serum; conditions: Ovis aries, Erythrocyte
[9] = Anticomplement activity in sheep erythrocytes in C1q-depleted serum assessed as inhibition of hemolysis by classical pathway at 0.45 mM after 30 mins compound treated in normal human serum; conditions: Ovis aries, Erythrocyte
[10] = Anticomplement activity in sheep erythrocytes in C5-depleted serum assessed as inhibition of hemolysis by classical pathway at 0.45 mM after 30 mins compound treated in normal human serum; conditions: Ovis aries, Erythrocyte
[11] = Anticomplement activity in sheep erythrocytes in C5-depleted serum assessed as hemolysis by classical pathway at 1.09 mM after 30 mins compound treated in normal human serum; conditions: Ovis aries, Erythrocyte
[12] = Anticomplement activity in sheep erythrocytes in C1q-depleted serum assessed as hemolysis by classical pathway at 1.09 mM after 30 mins compound treated in normal human serum; conditions: Ovis aries, Erythrocyte
[13] = Anticomplement activity in sheep erythrocytes in C3-depleted serum assessed as hemolysis by classical pathway at 1.09 mM after 30 mins compound treated in normal human serum; conditions: Ovis aries, Erythrocyte
[14] = Anticomplement activity in sheep erythrocytes in C9-depleted serum assessed as hemolysis by classical pathway at 1.09 mM after 30 mins compound treated in normal human serum; conditions: Ovis aries, Erythrocyte
[15] = Anticomplement activity in sheep erythrocytes in C2-depleted serum assessed as hemolysis by classical pathway at 1.09 mM after 30 mins compound treated in normal human serum; conditions: Ovis aries, Erythrocyte
[16] = Anticomplement activity in sheep erythrocytes in C4-depleted serum assessed as hemolysis by classical pathway at 1.09 mM after 30 mins compound treated in normal human serum; conditions: Ovis aries, Erythrocyte

Row | Structure (SMILES) | AP50 [1] [mM] | INH [2] [mM] | inhibition [1] | inhibition [2] | other results
1 | COc1ccc(C(=O)OC[C@H]2O[C@@H](O[C@]34C[C@@H]5[C@@]6(O)C[C@]3(C)OC(O6)[C@]54COC(=O)c3ccc(O)cc3)[C@H](O)[C@@H](O)[C@@H]2O)cc1 | 0.97 | 0.41 |  |  | 
2 | CO[C@@H]1O[C@@]2(C)CC(=O)[C@H]3C[C@]2(O[C@@H]2O[C@H](COC(=O)c4ccccc4)[C@@H](O)[C@H](O)[C@H]2O)[C@]13COC(=O)c1ccccc1 |  |  | inactive | inactive | 
3 | COc1ccc(C(=O)OC[C@]23[C@H]4O[C@]5(O)C[C@](C)(O4)[C@@]2(O[C@@H]2O[C@H](CO)[C@@H](O)[C@H](O)[C@H]2O)C[C@H]35)cc1 | 3.67 | 2.67 |  |  | 
4 | COc1ccc(C(=O)OC[C@]23C4O[C@]5(O)C[C@](C)(O4)[C@]2(O[C@@H]2O[C@H](COC(=O)c4ccccc4)[C@@H](O)[C@H](O)[C@H]2O)C[C@H]53)cc1 | 1.6 | 1.29 |  |  | 
5 | C[C@@]12C[C@@]3(O)O[C@@H](O1)[C@]1(COC(=O)c4ccc(O)cc4)[C@H]3C[C@@]12O[C@@H]1O[C@H](COC(=O)c2ccc(O)cc2)[C@@H](O)[C@H](O)[C@H]1O | 0.67 | 0.34 |  |  | 
6 | C[C@@]12C[C@@]3(O)OC(O1)[C@]1(COC(=O)c4ccc(O)cc4)[C@@H]3C[C@@]21O[C@@H]1O[C@H](COC(=O)c2ccccc2)[C@@H](O)[C@H](O)[C@H]1O | 0.85 | 0.58 |  |  | 
7 | C[C@@]12C[C@@]3(O)O[C@@H](O1)[C@]1(COC(=O)c4ccccc4)[C@@H]3C[C@]12O[C@@H]1O[C@H](COC(=O)c2cc(O)c(O)c(O)c2)[C@@H](O)[C@H](O)[C@H]1O | 0.32 | 0.21 |  |  | inhibition [3]: Active; inhibition [4]: inactive; inhibition [5]: Active; inhibition [6]: Active
8 | CO[C@H]1O[C@@]2(C)CC(=O)[C@H]3C[C@]2(O[C@@H]2O[C@H](COC(=O)c4ccccc4)[C@@H](O)[C@H](O)[C@H]2O)[C@]13COC(=O)c1ccccc1 |  |  | inactive | inactive | 
9 | CO[C@]12C[C@]3(C)OC(O1)[C@]1(COC(=O)c4ccccc4)[C@@H]2C[C@@]31O[C@@H]1O[C@H](COC(=O)c2ccccc2)[C@@H](O)[C@H](O)[C@H]1O |  |  | inactive | inactive | 
10 | COc1ccc(C(=O)OC[C@@]23[C@@H](OC)O[C@@]4(C)CC(=O)[C@H]2C[C@]34O[C@@H]2O[C@H](COC(=O)c3ccccc3)[C@@H](O)[C@H](O)[C@H]2O)cc1 |  |  | inactive | inactive | 
11 | C[C@@]12C[C@@]3(O)O[C@@H](O1)[C@]1(COC(=O)c4ccccc4)[C@@H]3C[C@]12O[C@@H]1O[C@H](COC(=O)c2ccc(O)cc2)[C@@H](O)[C@H](O)[C@H]1O |  | 0.52 |  |  | 
12 | COc1cc(C(=O)OC[C@H]2O[C@@H](O[C@@]34C[C@H]5[C@@]3(COC(=O)c3ccccc3)[C@H]3O[C@]5(O)C[C@]4(C)O3)[C@H](O)[C@@H](O)[C@@H]2O)ccc1O |  | 2.02 |  |  | 
13 | CO[C@]12C[C@]3(C)O[C@H](O1)[C@]1(COC(=O)c4ccc(O)cc4)[C@H]2C[C@@]13O[C@@H]1O[C@H](CO)[C@@H](O)[C@H](O)[C@H]1O |  |  | inactive | inactive | 
14 | C[C@@]12C[C@@]3(O)O[C@@H](O1)[C@]1(COC(=O)c4ccc(O)cc4)[C@H]3C[C@@]12O[C@@H]1O[C@H](COC(=O)c2cc(O)c(O)c(O)c2)[C@@H](O)[C@H](O)[C@H]1O | 0.25 | 0.14 |  |  | inhibition [7]: Active; inhibition [8]: inactive; inhibition [9]: Active; inhibition [10]: Active
15 | COc1ccc(C(=O)OC[C@]23C4O[C@]5(OC)C[C@](C)(O4)[C@]2(O[C@@H]2O[C@H](COC(=O)c4ccccc4)[C@@H](O)[C@H](O)[C@H]2O)C[C@H]53)cc1 |  |  | inactive | inactive | 
16 | C[C@@]12C[C@@]3(O)O[C@@H](O1)[C@]1(COC(=O)c4ccccc4)[C@H]3C[C@@]12O[C@@H]1O[C@H](COC(=O)c2ccccc2)[C@@H](O[C@@H]2O[C@H](CO)[C@@H](O)[C@H](O)[C@H]2O)[C@H](O)[C@H]1O |  | 2.29 | inactive |  | 
17 | COc1cc(C(=O)OC[C@H]2O[C@@H](O[C@@]34C[C@H]5[C@@]3(CO)[C@H]3O[C@]5(O)C[C@]4(C)O3)[C@H](O)[C@@H](O)[C@@H]2O)ccc1O | 1.12 | 0.89 |  |  | 
18 | COc1ccc(C(=O)OC[C@H]2O[C@@H](O[C@]34C[C@@H]5C(=O)C[C@]3(C)O[C@H](OC)[C@]54COC(=O)c3ccccc3)[C@H](O)[C@@H](O)[C@@H]2O)cc1 |  |  | inactive | inactive | 
19 | COc1ccc(C(=O)OC[C@H]2O[C@@H](O[C@]34C[C@@H]5[C@@]6(O)C[C@]3(C)OC(O6)[C@]54COC(=O)c3ccccc3)[C@H](O)[C@@H](O)[C@@H]2O)cc1 | 2.82 | 2.36 |  |  | 
20 | CO[C@H]1O[C@@]2(C)CC(=O)[C@@H]3C[C@@]2(O[C@@H]2O[C@H](CO)[C@@H](O)[C@H](O)[C@H]2O)[C@]13COC(=O)c1ccc(O)cc1 |  |  | inactive | inactive | 
21 | C[C@@]12C[C@@]3(O)OC(O1)[C@]1(COC(=O)c4ccc(O)cc4)[C@@H]3C[C@@]21O[C@@H]1O[C@H](COC(=O)c2ccccc2)[C@@H](O[C@@H]2O[C@H](CO)[C@@H](O)[C@H](O)[C@H]2O)[C@H](O)[C@H]1O | 0.43 | 0.33 |  |  | Activity [11]: < 10%; Activity [12]: < 10%; Activity [13]: < 10%; Activity [14]: < 10%; Activity [15]: 80.1%; Activity [16]: 89.3%
22 | C[C@@]12C[C@@]3(O)O[C@@H](O1)[C@]1(COC(=O)c4ccc(O)cc4)[C@@H]3C[C@]12O[C@@H]1O[C@H](CO)[C@@H](O)[C@H](O)[C@H]1O | 3.29 | 2.28 |  |  | 
